MIC and IC50 data for 8 molecules are collected here from ChEMBL document CHEMBL4152223 (Eur J Med Chem, 2018).

Test [1] concerns Mycobacterium kansasii. Nature of the test: Antimycobacterial activity against Mycobacterium kansasii 235/80 after 7 days. It counts as functional. The conditions noted are these: 235/80, 168 h.
Test [2] has as its system Mycobacterium kansasii. As to the kind of experiment: Antimycobacterial activity against Mycobacterium kansasii 6509/96 after 14 days. In kind it is functional. The conditions noted are these: 6509/96, 336 h.
Test [3] deals with Mycobacterium tuberculosis. As to the kind of experiment: Antimycobacterial activity against Mycobacterium tuberculosis H37Rv after 14 days. In kind it is functional. The conditions noted are these: 336 h.
In test [4] the test system is Mycobacterium kansasii. As to the kind of experiment: Antimycobacterial activity against Mycobacterium kansasii 6509/96 after 21 days. In kind it is functional. The conditions noted are these: 6509/96, 504 h.
The test system of test [5] is Mycobacterium avium. Nature of the test: Antimycobacterial activity against INH/RIF/OFX resistant Mycobacterium avium 330/88 after 21 days. In kind it is functional. The conditions noted are these: 330/88, 504 h.
Test [6] concerns Mycobacterium kansasii. Nature of the test: Antimycobacterial activity against Mycobacterium kansasii 235/80 after 21 days. It counts as functional. The conditions noted are these: 235/80, 504 h.
The test system of test [7] is Mycobacterium tuberculosis. As to the kind of experiment: Antimycobacterial activity against Mycobacterium tuberculosis H37Rv after 21 days. It counts as functional. The conditions noted are these: 504 h.
Test [8] concerns Mycobacterium kansasii. As to the kind of experiment: Antimycobacterial activity against Mycobacterium kansasii 235/80 after 14 days. In kind it is functional. The conditions noted are these: 235/80, 336 h.
Test [9] deals with HepG2. Nature of the test: Cytotoxicity against human HepG2 cells assessed as reduction in cell viability by MTS assay. In kind it is cell-based. The procedure, abridged: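 HepG2 human hepatocellular carcinoma cells (passage 2-4) were cultured in Eagle's MEM with 10% FBS, 1% L-glutamine and non-essential amino acids. Compounds were dissolved in DMSO and tested in triplicate at eight concentrations. Viability was read by colorimetric MTS tetrazolium reduction. Controls were 100% viability and 0% viability (10% DMSO). IC50 is the concentration reducing viability to 50% of control.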
(In general: Tetrazolium assays rely on reduction of a dye to a coloured formazan, in cell work by metabolically active cells.)

Test [10] deals with Mycobacterium avium. As to the kind of experiment: Antimycobacterial activity against INH/RIF/OFX resistant Mycobacterium avium 330/88 after 14 days. In kind it is functional. The conditions noted are these: 330/88, 336 h.
The test system of test [11] is Mycobacterium kansasii. As to the kind of experiment: Antimycobacterial activity against Mycobacterium kansasii 6509/96 after 7 days. It counts as functional. The conditions noted are these: 6509/96, 168 h.

Values after ≈ are worked out from the molar mass of the structure shown. Some results are limits rather than exact numbers.

A word on the MIC: it is the smallest concentration in the dilution series that meets the test's criterion for growth inhibition. As usually defined, the IC50 is the midpoint of a concentration-inhibition curve. For `CCCCCCCCCCCCCCCNC(=O)NNC(=O)c1ccncc1`, the MIC in [1] was 32 µM (≈ 12.5 µg/mL); in test [2], 62.5 µM (≈ 24.4 µg/mL); in test [3] it was 32 µM (≈ 12.5 µg/mL); in test [4], 125 µM (≈ 48.8 µg/mL); in test [5], 125 µM (≈ 48.8 µg/mL); in test [6] it was 62.5 µM (≈ 24.4 µg/mL). The MIC in test [7] was found to be 62.5 µM (≈ 24.4 µg/mL); in [8], 62.5 µM (≈ 24.4 µg/mL); in test [10] it was 125 µM (≈ 48.8 µg/mL); in [11], 62.5 µM (≈ 24.4 µg/mL). In addition, the IC50 in [9] is over 75 µM.

As for `CCCCCCCCCCNC(=O)NNC(=O)c1ccncc1`, the MIC in test [1] was found to be 32 µM (≈ 10.3 µg/mL); in test [2] it was 250 µM (≈ 80.1 µg/mL); in [3], 16 µM (≈ 5.13 µg/mL); in [4] it was 250 µM (≈ 80.1 µg/mL); in test [5] it was 500 µM (≈ 160 µg/mL); in [6], 125 µM (≈ 40.1 µg/mL). The MIC in test [7] turned out to be 32 µM (≈ 10.3 µg/mL); in [8], 62.5 µM (≈ 20 µg/mL); in test [10] it was 500 µM (≈ 160 µg/mL); in [11], 125 µM (≈ 40.1 µg/mL). Besides, the IC50 in [9] was over 250 µM.

With `CCCCCCCCCNC(=O)NNC(=O)c1ccncc1`, the MIC in test [1] came out at 32 µM (≈ 9.81 µg/mL); in [2], 125 µM (≈ 38.3 µg/mL); in test [3] it was 62.5 µM (≈ 19.2 µg/mL); in test [4] it was 125 µM (≈ 38.3 µg/mL); in test [5], 250 µM (≈ 76.6 µg/mL); in test [6] it was 125 µM (≈ 38.3 µg/mL). Further, the MIC in [7] is 125 µM (≈ 38.3 µg/mL); in test [8], 62.5 µM (≈ 19.2 µg/mL); in test [10], 250 µM (≈ 76.6 µg/mL); in [11] it was 62.5 µM (≈ 19.2 µg/mL). In addition, in test [9], the IC50 was over 250 µM.

In the case of `CCCCCCCCCCCCCCCCCCNC(=O)NNC(=O)c1ccncc1`, the MIC in [1], in test [2], in test [3], in [4], in test [5] and in test [6] was 250 µM (≈ 108 µg/mL) in each case. The MIC in test [7], in test [8], in test [10] and in test [11] was 250 µM (≈ 108 µg/mL) throughout. The IC50 in test [9] was over 50 µM.

Take `CCCCCCCCCCCCNC(=O)NNC(=O)c1ccncc1`: the MIC was 32 µM (≈ 11.2 µg/mL) in test [1]; 62.5 µM (≈ 21.8 µg/mL) in [2]; 32 µM (≈ 11.2 µg/mL) in test [3]; 62.5 µM (≈ 21.8 µg/mL) in test [4]; 62.5 µM (≈ 21.8 µg/mL) in test [5]; 125 µM (≈ 43.6 µg/mL) in test [6]. In addition, the MIC in test [7] came out at 32 µM (≈ 11.2 µg/mL); in test [8] it was 62.5 µM (≈ 21.8 µg/mL); in test [10], 32 µM (≈ 11.2 µg/mL); in [11] it was 62.5 µM (≈ 21.8 µg/mL). Besides, the IC50 in test [9] is over 50 µM.

On to `CCCCCCCCCCCCCNC(=O)NNC(=O)c1ccncc1`, for which the MIC is 16 µM (≈ 5.8 µg/mL) in test [1]; 62.5 µM (≈ 22.7 µg/mL) in test [2]; 32 µM (≈ 11.6 µg/mL) in [3]; 62.5 µM (≈ 22.7 µg/mL) in [4]; 125 µM (≈ 45.3 µg/mL) in test [5]; 62.5 µM (≈ 22.7 µg/mL) in [6]. For the same molecule, the MIC was found to be 62.5 µM (≈ 22.7 µg/mL) in [7], 32 µM (≈ 11.6 µg/mL) in [8], 125 µM (≈ 45.3 µg/mL) in test [10] and 32 µM (≈ 11.6 µg/mL) in test [11]. The IC50 in test [9] was over 100 µM.

With `CCCCCCCNC(=O)NNC(=O)c1ccncc1`, the MIC in test [1] came to 62.5 µM (≈ 17.4 µg/mL); in test [2], 250 µM (≈ 69.6 µg/mL); in test [3], 32 µM (≈ 8.91 µg/mL); in test [4], 250 µM (≈ 69.6 µg/mL); in test [5], 250 µM (≈ 69.6 µg/mL); in test [6] it was 125 µM (≈ 34.8 µg/mL). For the same molecule, the MIC in test [7] is 62.5 µM (≈ 17.4 µg/mL); in test [8], 125 µM (≈ 34.8 µg/mL); in [10] it was 250 µM (≈ 69.6 µg/mL); in test [11], 125 µM (≈ 34.8 µg/mL). Further, the IC50 in [9] was over 500 µM.

Take `CCCCCCCCNC(=O)NNC(=O)c1ccncc1`: the MIC in test [1] came out at 32 µM (≈ 9.36 µg/mL); in test [2] it was 125 µM (≈ 36.5 µg/mL); in test [3] it was 62.5 µM (≈ 18.3 µg/mL); in [4], 250 µM (≈ 73.1 µg/mL); in test [5], 250 µM (≈ 73.1 µg/mL); in [6], 125 µM (≈ 36.5 µg/mL). Moreover, the MIC in test [7] was 125 µM (≈ 36.5 µg/mL); in test [8], 62.5 µM (≈ 18.3 µg/mL); in test [10] it was 250 µM (≈ 73.1 µg/mL); in test [11] it was 62.5 µM (≈ 18.3 µg/mL). In [9], the IC50 is over 500 µM.
